From ChEMBL document CHEMBL1140710, “Structure-activity relationships of cyclic lactam analogues of alpha-melanocyte-stimulating hormone (alpha-MSH) targeting the human melanocortin-3 receptor” (J Med Chem, 2008)

Legend:
Melanocortin receptor 4 [1] = biological target: T1, Melanocortin receptor 4 (Homo sapiens, UniProt P32245); experiment: biochemical; assay type: cell-based, HEK293
Melanocortin receptor 3 [2] = biological target: T2, Melanocortin receptor 3 (Homo sapiens, UniProt P41968); experiment: biochemical; assay type: cell-based, HEK293
[3] = biological target: T3, Melanocyte-stimulating hormone receptor (Homo sapiens, UniProt Q01726); experiment: Displacement of [125I][Nle4,D-Phe7]alpha-MSH from human MC1 receptor expressed in HEK293 cells; assay type: cell-based
In short: (§1)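 Whole stably transfected HEK293 cells seeded 48 h before assay at 50000 cells/well. Binding buffer: MEM, 25 mM HEPES pH 7.4, 0.2% BSA, 1 mM 1,10-phenanthroline, leupeptin, bacitracin. Cells washed, lysed with NaOH/Triton X-100, gamma-counted. IC50 is mean of two triplicate experiments.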
Target sequence in this assay (Q01726 whole entry): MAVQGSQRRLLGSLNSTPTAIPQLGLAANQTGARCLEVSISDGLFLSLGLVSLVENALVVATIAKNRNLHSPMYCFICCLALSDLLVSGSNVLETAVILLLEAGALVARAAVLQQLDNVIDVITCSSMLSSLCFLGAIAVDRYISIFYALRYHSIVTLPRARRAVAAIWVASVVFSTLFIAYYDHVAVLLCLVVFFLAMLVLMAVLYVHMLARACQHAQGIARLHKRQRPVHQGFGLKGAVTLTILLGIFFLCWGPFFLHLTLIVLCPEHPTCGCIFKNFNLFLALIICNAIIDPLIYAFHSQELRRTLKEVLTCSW

Melanocortin receptor 5 [4] = biological target: T4, Melanocortin receptor 5 (Homo sapiens, UniProt P33032); experiment: Displacement of [125I][Nle4,D-Phe7]alpha-MSH from human MC5 receptor expressed in HEK293 cells; assay type: cell-based
In short: as §1

[5] = biological target: T3, Melanocyte-stimulating hormone receptor; experiment: Agonist activity at human MC1 receptor expressed in HEK293 cells assessed as intracellular cAMP accumulation; assay type: functional, cell-based
In short: (§2)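 Stably transfected HEK293 cells seeded 48 h before assay at 50000 cells/well. Cells preincubated 1 min at 37 °C in Earle's balanced salt solution with 0.5 mM IBMX, then exposed to varying peptide concentrations for 3 min at 37 °C. Cells boiled 7 min, cAMP quantified by [3H]cAMP/PKA competition against a standard curve.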
Target sequence in this assay (Q01726 whole entry): as above

Melanocortin receptor 3 [6] = biological target: T2, Melanocortin receptor 3; experiment: Agonist activity at human MC3 receptor expressed in HEK293 cells assessed as intracellular cAMP accumulation at 10 uM relative to MT2; assay type: functional, cell-based
In short: (§3)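 Stably transfected HEK293 cells seeded 48 h before assay at 50000 cells/well. Cells preincubated 1 min at 37 °C in Earle's balanced salt solution with 0.5 mM IBMX, then exposed to 10 μM peptide for 3 min at 37 °C. Cells boiled 7 min, cAMP measured by [3H]cAMP/PKA competition with a standard curve. Result expressed as percent of cAMP produced by 10 μM MT-II.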

Melanocortin receptor 4 [7] = biological target: T1, Melanocortin receptor 4; experiment: Agonist activity at human MC4 receptor expressed in HEK293 cells assessed as intracellular cAMP accumulation at 10 uM; assay type: functional, cell-based
In short: as §3

Melanocortin receptor 3 [8] = biological target: T2, Melanocortin receptor 3; experiment: Agonist activity at human MC3 receptor expressed in HEK293 cells assessed as intracellular cAMP accumulation; assay type: functional, cell-based
In short: as §2

[9] = biological target: T3, Melanocyte-stimulating hormone receptor; experiment: Agonist activity at human MC1 receptor expressed in HEK293 cells assessed as intracellular cAMP accumulation at 10 uM relative to MT2; assay type: functional, cell-based
In short: as §3
Target sequence in this assay (Q01726 whole entry, looked up): as the sequence (Q01726 whole entry) above

Melanocortin receptor 5 [10] = biological target: T4, Melanocortin receptor 5; experiment: Agonist activity at human MC5 receptor expressed in HEK293 cells assessed as intracellular cAMP accumulation at 10 uM relative to MT2; assay type: functional, cell-based
In short: as §3

Melanocortin receptor 5 [11] = biological target: T4, Melanocortin receptor 5; experiment: Agonist activity at human MC5 receptor expressed in HEK293 cells assessed as intracellular cAMP accumulation at 10 uM; assay type: functional, cell-based
In short: as §3

Melanocortin receptor 4 [12] = biological target: T1, Melanocortin receptor 4; experiment: Agonist activity at human MC4 receptor expressed in HEK293 cells assessed as intracellular cAMP accumulation at 10 uM relative to MT2; assay type: functional, cell-based
In short: as §3

Melanocortin receptor 3 [13] = biological target: T2, Melanocortin receptor 3; experiment: Agonist activity at human MC3 receptor expressed in HEK293 cells assessed as intracellular cAMP accumulation at 10 uM; assay type: functional, cell-based
In short: as §3

Melanocortin receptor 3 [14] = biological target: T2, Melanocortin receptor 3; experiment: Antagonist activity at human MC3 receptor expressed in HEK293 cells assessed as inhibition of MT2 induced intracellular cAMP accumulation; assay type: functional, cell-based; details: for Kb: read-out: pA2 (converted)
Melanocortin receptor 5 [15] = biological target: T4, Melanocortin receptor 5; experiment: Antagonist activity at human MC5 receptor expressed in HEK293 cells assessed as inhibition of MT2 induced intracellular cAMP accumulation; assay type: functional, cell-based; details: read-out: pA2 (converted)
[16] = biological target: T3, Melanocyte-stimulating hormone receptor; experiment: Agonist activity at human MC1 receptor expressed in HEK293 cells assessed as intracellular cAMP accumulation at 10 uM; assay type: functional, cell-based
In short: as §3
Target sequence in this assay (Q01726 whole entry, looked up): as the sequence (Q01726 whole entry) above

Melanocortin receptor 5 [17] = biological target: T4, Melanocortin receptor 5; experiment: Agonist activity at human MC5 receptor expressed in HEK293 cells assessed as intracellular cAMP accumulation; assay type: functional, cell-based
In short: (§4)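 HEK293 cells stably transfected with the receptor, seeded 48 h ahead at 50000 cells/well. Preincubated 1 min at 37 °C in Earle's balanced salt solution with 0.5 mM IBMX, then exposed to peptide for 3 min at 37 °C. cAMP measured by [3H]cAMP/PKA competition against a standard curve.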

Melanocortin receptor 4 [18] = biological target: T1, Melanocortin receptor 4; experiment: Agonist activity at human MC4 receptor expressed in HEK293 cells assessed as intracellular cAMP accumulation; assay type: functional, cell-based
In short: as §4

T4 sequence (P33032 whole entry): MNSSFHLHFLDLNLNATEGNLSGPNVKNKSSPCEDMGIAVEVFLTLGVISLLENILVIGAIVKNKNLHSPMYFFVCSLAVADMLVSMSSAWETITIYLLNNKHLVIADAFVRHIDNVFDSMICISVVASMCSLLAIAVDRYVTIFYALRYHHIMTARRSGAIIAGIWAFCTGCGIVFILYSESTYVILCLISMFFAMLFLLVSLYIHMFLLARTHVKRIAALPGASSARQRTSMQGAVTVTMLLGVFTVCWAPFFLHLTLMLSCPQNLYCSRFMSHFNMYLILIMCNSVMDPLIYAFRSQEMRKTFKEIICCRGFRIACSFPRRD
T2 sequence (P41968 whole entry): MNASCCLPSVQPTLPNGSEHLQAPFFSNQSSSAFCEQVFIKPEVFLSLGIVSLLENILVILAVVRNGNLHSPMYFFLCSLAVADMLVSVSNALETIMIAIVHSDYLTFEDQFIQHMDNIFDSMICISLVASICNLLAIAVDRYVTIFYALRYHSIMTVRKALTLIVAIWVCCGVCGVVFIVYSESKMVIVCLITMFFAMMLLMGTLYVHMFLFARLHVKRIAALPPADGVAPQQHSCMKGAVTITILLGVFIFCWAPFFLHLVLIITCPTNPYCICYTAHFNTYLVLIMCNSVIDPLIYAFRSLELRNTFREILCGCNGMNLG
T1 sequence (P32245 whole entry): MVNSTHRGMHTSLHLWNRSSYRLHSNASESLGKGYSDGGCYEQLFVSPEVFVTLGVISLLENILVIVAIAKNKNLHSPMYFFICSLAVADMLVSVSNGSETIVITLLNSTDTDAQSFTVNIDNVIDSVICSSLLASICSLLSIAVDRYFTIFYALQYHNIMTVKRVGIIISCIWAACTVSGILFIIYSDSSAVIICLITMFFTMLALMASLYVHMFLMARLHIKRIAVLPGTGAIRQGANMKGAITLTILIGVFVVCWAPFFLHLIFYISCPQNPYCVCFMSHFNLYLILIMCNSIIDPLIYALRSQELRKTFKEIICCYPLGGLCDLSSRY

Row | Compound | IC50 (Melanocortin receptor 4 [1]) [nM] | IC50 (Melanocortin receptor 3 [2]) [nM] | IC50 [3] [nM] | IC50 (Melanocortin receptor 5 [4]) [nM] | EC50 [5] [nM] | Activity (Melanocortin receptor 3 [6]) [%] | Activity (Melanocortin receptor 4 [7]) [%] | EC50 (Melanocortin receptor 3 [8]) [nM] | Activity [9] [%] | Activity (Melanocortin receptor 5 [10]) [%] | Activity (Melanocortin receptor 5 [11]) [%] | Activity (Melanocortin receptor 4 [12]) [%] | Activity (Melanocortin receptor 3 [13]) [%] | Kb (Melanocortin receptor 3 [14]) [nM] | Kb (Melanocortin receptor 5 [15]) [nM] | Activity [16] [%] | EC50 (Melanocortin receptor 5 [17]) [nM] | pA2 (Melanocortin receptor 3 [14]; hek293) | Ki (Melanocortin receptor 3 [2]; hek293) [nM] | EC50 (Melanocortin receptor 4 [18]) [nM]
1 | NC(=O)[C@@H]1CCCCNC(=O)c2nccnc2C(=O)N[C@H](Cc2ccc3ccccc3c2)C(=O)N[C@@H](CCCN=C(N)N)C(=O)N[C@@H](Cc2c[nH]c3ccccc23)C(=O)N1 | > 1000 | 23 | 707 | 230 | > 3000 |  |  |  |  |  |  |  |  |  |  |  |  |  |  | 
2 | N=C(N)NCCC[C@@H]1NC(=O)[C@@H](Cc2ccccc2)NC(=O)c2nccnc2C(=O)NCCCC[C@@H](C(N)=O)NC(=O)[C@H](Cc2c[nH]c3ccccc23)NC1=O | > 10000 | 1100 | 412 | > 10000 | > 10000 | 70 | 0 | 27 | 60 | 0 | 0 | 0 |  |  |  |  |  |  |  | 
3 | N=C(N)NCCC[C@@H]1NC(=O)[C@@H](Cc2ccccc2)NC(=O)c2cccc(n2)C(=O)NCCCC[C@@H](C(N)=O)NC(=O)[C@H](Cc2c[nH]c3ccccc23)NC1=O | > 10000 | > 10000 | > 10000 | > 10000 | > 1000 | 0 | 0 |  | 15 | 0 | 0 | 0 | 0 |  |  |  |  |  |  | 
4 | N=C(N)NCCC[C@@H]1NC(=O)[C@@H](Cc2ccc3ccccc3c2)NC(=O)[C@@H]2CCCN2C(=O)c2ccccc2C(=O)NCCCC[C@@H](C(N)=O)NC(=O)[C@H](Cc2c[nH]c3ccccc23)NC1=O | 430 | 32 | 410 | 210 | > 5000 | 0 | 0 |  | 80 | 0 | 0 | 0 | 0 |  |  |  |  |  |  | 
5 | CCCC[C@@H]1NC(=O)CCC(=O)NCCCC[C@@H](C(N)=O)NC(=O)[C@H](Cc2c[nH]c3ccccc23)NC(=O)[C@H](CCCN=C(N)N)NC(=O)[C@@H](Cc2ccc3ccccc3c2)NC1=O | 300 | 12 | 2000 | 17 | > 1000 |  |  |  |  |  |  |  |  | 5.01 | 2 |  |  |  |  | 
6 | NC(=O)[C@@H]1CCCCNC(=O)c2cccc(n2)C(=O)N[C@H](Cc2ccc3ccccc3c2)C(=O)N[C@@H](CCCN=C(N)N)C(=O)N[C@@H](Cc2c[nH]c3ccccc23)C(=O)N1 | > 1000 | > 1000 | > 10000 | > 10000 |  |  |  |  |  |  |  |  |  |  |  |  |  |  |  | 
7 | N=C(N)NCCC[C@@H]1NC(=O)[C@@H](Cc2ccc3ccccc3c2)NC(=O)c2cccc(n2)C(=O)NCCCC[C@@H](C(N)=O)NC(=O)[C@H](Cc2c[nH]c3ccccc23)NC1=O |  |  |  |  |  | 0 | 0 |  | 0 | 0 | 0 | 0 | 0 |  |  | 0 |  |  |  | 
8 | N=C(N)NCCC[C@@H]1NC(=O)[C@@H](Cc2ccc3ccccc3c2)NC(=O)[C@@H]2CCCN2C(=O)/C=C\C(=O)NCCCC[C@@H](C(N)=O)NC(=O)[C@H](Cc2c[nH]c3ccccc23)NC1=O | 520 | 20 | > 10000 | 120 |  | 0 | 0 |  | 0 | 0 | 0 | 0 | 0 |  |  | 0 |  |  |  | 
9 | NC(=O)[C@@H]1CCCCNC(=O)CCCC(=O)N2CCC[C@H]2C(=O)N[C@H](Cc2ccc3ccccc3c2)C(=O)N[C@@H](CCCN=C(N)N)C(=O)N[C@@H](Cc2c[nH]c3ccccc23)C(=O)N1 | 330 | 11 | > 10000 | 27 |  |  |  |  |  |  |  |  |  | 0.158 |  |  | 23 |  |  | 
10 | N=C(N)NCCC[C@@H]1NC(=O)[C@@H](Cc2ccccc2)NC(=O)[C@@H]2CCCN2C(=O)c2ccccc2C(=O)NCCCC[C@@H](C(N)=O)NC(=O)[C@H](Cc2c[nH]c3ccccc23)NC1=O | 777 | > 1000 | > 10000 | > 1000 |  | 100 | 0 | 95 | 0 | 0 | 0 | 0 |  |  |  | 0 |  |  |  | 
11 | CCCC[C@@H]1NC(=O)CCC(=O)NCCCC[C@@H](C(N)=O)NC(=O)[C@H](Cc2c[nH]c3ccccc23)NC(=O)[C@H](CCCN=C(N)N)NC(=O)[C@@H](Cc2ccccc2)NC1=O | 930 | 84 | > 10000 | 520 |  |  |  |  |  |  |  |  |  |  |  |  | > 1000 |  |  | 
12 | N=C(N)NCCC[C@@H]1NC(=O)[C@@H](Cc2ccc3ccccc3c2)NC(=O)c2nccnc2C(=O)NCCCC[C@@H](C(N)=O)NC(=O)[C@H](Cc2c[nH]c3ccccc23)NC1=O |  |  |  |  |  | 0 | 0 |  | 55 | 0 | 0 | 0 | 0 |  |  |  |  |  |  | 
13 | N=C(N)NCCC[C@@H]1NC(=O)[C@@H](Cc2ccccc2)NC(=O)[C@@H]2CCCN2C(=O)/C=C\C(=O)NCCCC[C@@H](C(N)=O)NC(=O)[C@H](Cc2c[nH]c3ccccc23)NC1=O | 160 | > 1000 | > 10000 | 790 |  | 80 | 0 | 100 | 0 | 0 | 0 | 0 |  |  |  | 0 |  |  |  | 
14 | NC(=O)[C@@H]1CCCCNC(=O)CC[C@H](N)C(=O)N[C@@H](Cc2cnc[nH]2)C(=O)N[C@H](Cc2ccc3ccccc3c2)C(=O)N[C@@H](CCCN=C(N)N)C(=O)N[C@@H](Cc2c[nH]c3ccccc23)C(=O)N1 |  |  |  |  |  |  |  |  |  |  |  |  |  |  |  |  |  | 10.6 | 5.9 | 
15 | NC(=O)[C@@H]1CCCCNC(=O)CCCC(=O)N2CCC[C@H]2C(=O)N[C@H](Cc2ccccc2)C(=O)N[C@@H](CCCN=C(N)N)C(=O)N[C@@H](Cc2c[nH]c3ccccc23)C(=O)N1 | > 1000 | 385 | > 10000 | 870 |  |  |  | 29 |  |  |  |  |  |  |  |  | 570 |  |  | > 2000
